In ChEMBL document CHEMBL4184294, “A small group of sulfated benzofurans induces steady-state submaximal inhibition of thrombin” (Bioorg Med Chem Lett, 2018):
Active and inactive are the calls of the source. The rule behind the calls is not given here.

What was measured:
Prothrombin [1] = molecular target: T1, Prothrombin (Homo sapiens, UniProt P00734); assay: Partial allosteric inhibition of human thrombin using […] as substrate measured after 1 min by fibrometric method
Prothrombin [2] = molecular target: T1, Prothrombin; assay: Inhibition of human thrombin using spectrozyme TH as substrate pretreated for 10 mins followed by substrate addition measured in presence of 5 uM exosite 1 competitor hirudine peptide by spectrophotometric method; settings: in the assay text read “5 nM” for “5 uM”
Summary of the method: (§1)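 Residual thrombin activity read as Spectrozyme TH hydrolysis in 20 mM Tris-HCl pH 7.4 with 100 mM NaCl, 2.5 mM CaCl2 and 0.1% PEG8000 at 25 °C. Exosite competitors varied: hirudin peptide 0–50 nM or 0–30 nM; UFH 0–50 μM. Apparent IC50 obtained from a logistic fit.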

Prothrombin [3] = molecular target: T1, Prothrombin; assay: Inhibition of recombinant thrombin R165A mutant (unknown origin) at 0.02 to 200 uM using spectrozyme TH as substrate pretreated for 10 mins followed by substrate addition by spectrophotometric method
Summary of the method: (§2)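 Recombinant wild-type and Ala-mutant thrombins assayed by Spectrozyme TH hydrolysis at pH 7.4 and 25 °C. IC50 derived for each mutant.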

Prothrombin [4] = molecular target: T1, Prothrombin; assay: Ratio of IC50(app) for inhibition of human thrombin using spectrozyme TH as substrate in presence of exosite 2 competitor unfractionated heparin to IC50(app) for inhibition of human thrombin using spectrozyme TH as substrate in absence of exosite 2 competitor unfractionated heparin
Prothrombin [5] = molecular target: T1, Prothrombin; assay: Inhibition of human thrombin using spectrozyme TH as substrate pretreated for 10 mins followed by substrate addition measured in absence of exosite 1 competitor hirudine peptide by spectrophotometric method; summary of the method: as §1
Prothrombin [6] = molecular target: T1, Prothrombin; assay: Inhibition of recombinant thrombin R126A mutant (unknown origin) at 0.02 to 200 uM using spectrozyme TH as substrate pretreated for 10 mins followed by substrate addition by spectrophotometric method; summary of the method: as §2
Prothrombin [7] = molecular target: T1, Prothrombin; assay: Inhibition of human thrombin using spectrozyme TH as substrate pretreated for 10 mins followed by substrate addition measured in absence of exosite 2 competitor unfractionated heparin by spectrophotometric method; summary of the method: as §1
Prothrombin [8] = molecular target: T1, Prothrombin; assay: Inhibition of human thrombin using spectrozyme TH as substrate pretreated for 10 mins followed by substrate addition measured in presence of 50 uM exosite 2 competitor unfractionated heparin by spectrophotometric method; summary of the method: as §1
Prothrombin [9] = molecular target: T1, Prothrombin; assay: Partial allosteric inhibition of human thrombin using spectrozyme TH as substrate pretreated for 10 mins followed by substrate addition by spectrophotometric method
Summary of the method: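 Chromogenic substrate hydrolysis by thrombin read spectrophotometrically in 20 mM Tris-HCl pH 7.4 with […], 100 mM NaCl and 0.1% PEG 8000 at 25 °C. Sigmoidal fits gave IC50 and efficacy (ΔY). Errors ±1 S.E.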

Prothrombin [10] = molecular target: T1, Prothrombin; assay: Non-competitive inhibition of human thrombin assessed as reduction in substrate Vmax using varying levels of spectrozyme TH as substrate measured after 10 mins by Michaelis-Menten plot analysis
Prothrombin [11] = molecular target: T1, Prothrombin; assay: Inhibition of human thrombin using spectrozyme TH as substrate pretreated for 10 mins followed by substrate addition measured in presence of 30 uM exosite 1 competitor hirudine peptide by spectrophotometric method; settings: in the assay text read “30 nM” for “30 uM”; summary of the method: as §1
Prothrombin [12] = molecular target: T1, Prothrombin; assay: Partial allosteric inhibition of thrombin (unknown origin) assessed as reduction in enzyme-mediated fibrinogen cleavage at 0.5 to 150 uM pretreated for 10 mins followed by fibrinogen addition measured after 1 min by SDS-PAGE analysis relative to control
Summary of the method: (§3)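 Cleavage of human fibrinogen (4.7 μM) by 6 nM thrombin with inhibitor at 0 to 150 μM. Products resolved by PAGE.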

Prothrombin [13] = molecular target: T1, Prothrombin; assay: Inhibition of human thrombin using spectrozyme TH as substrate pretreated for 10 mins followed by substrate addition measured in presence of 10 uM exosite 2 competitor unfractionated heparin by spectrophotometric method; summary of the method: as §1
Prothrombin [14] = molecular target: T1, Prothrombin; assay: Inhibition of recombinant thrombin K235A mutant (unknown origin) at 0.02 to 200 uM using spectrozyme TH as substrate pretreated for 10 mins followed by substrate addition by spectrophotometric method; summary of the method: as §2
Prothrombin [15] = molecular target: T1, Prothrombin; assay: Inhibition of recombinant thrombin R173A mutant (unknown origin) at 0.02 to 200 uM using spectrozyme TH as substrate pretreated for 10 mins followed by substrate addition by spectrophotometric method; summary of the method: as §2
Prothrombin [16] = molecular target: T1, Prothrombin; assay: Non competitive inhibition of human thrombin assessed as reduction in substrate Vmax at 40 uM using varying levels of spectrozyme TH as substrate measured after 10 mins by Michaelis-Menten plot analysis relative to control
Prothrombin [17] = molecular target: T1, Prothrombin; assay: Inhibition of human thrombin using spectrozyme TH as substrate pretreated for 10 mins followed by substrate addition measured in presence of 15 uM exosite 1 competitor hirudine peptide by spectrophotometric method; settings: in the assay text read “15 nM” for “15 uM”; summary of the method: as §1
Prothrombin [18] = molecular target: T1, Prothrombin; assay: Partial allosteric inhibition of thrombin (unknown origin) assessed as reduction in enzyme-mediated fibrinogen cleavage pretreated for 10 mins followed by fibrinogen addition measured after 1 min by SDS-PAGE analysis relative to control; summary of the method: as §3
Prothrombin [19] = molecular target: T1, Prothrombin; assay: Binding affinity to wild-type thrombin (unknown origin) by intrinsic fluorescence method
Summary of the method: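 Intrinsic fluorescence titration of wild-type plasma thrombin at pH 7.4 and 25 °C. KD derived from the fluorescence change.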

Prothrombin [20] = molecular target: T1, Prothrombin; assay: Inhibition of human thrombin using spectrozyme TH as substrate pretreated for 10 mins followed by substrate addition measured in presence of 20 uM exosite 2 competitor unfractionated heparin by spectrophotometric method; summary of the method: as §1
Prothrombin [21] = molecular target: T1, Prothrombin; assay: Partial allosteric inhibition of human thrombin at 300 uM using spectrozyme TH as substrate pretreated for 10 mins followed by substrate addition by spectrophotometric method relative to control
Prothrombin [22] = molecular target: T1, Prothrombin; assay: Inhibition of recombinant thrombin R233A mutant (unknown origin) at 0.02 to 200 uM using spectrozyme TH as substrate pretreated for 10 mins followed by substrate addition by spectrophotometric method; summary of the method: as §2
Prothrombin [23] = molecular target: T1, Prothrombin; assay: Inhibition of recombinant thrombin R93A mutant (unknown origin) at 0.02 to 200 uM using spectrozyme TH as substrate pretreated for 10 mins followed by substrate addition by spectrophotometric method; summary of the method: as §2
Prothrombin [24] = molecular target: T1, Prothrombin; assay: Inhibition of recombinant thrombin R175A mutant (unknown origin) at 0.02 to 200 uM using spectrozyme TH as substrate pretreated for 10 mins followed by substrate addition by spectrophotometric method; summary of the method: as §2
[25] = system: Prothrombin (Homo sapiens), P00734 [R97A]; assay: Inhibition of recombinant thrombin R97A mutant (unknown origin) at 0.02 to 200 uM using spectrozyme TH as substrate pretreated for 10 mins followed by substrate addition by spectrophotometric method; summary of the method: as §2
Prothrombin [26] = molecular target: T1, Prothrombin; assay: Inhibition of recombinant thrombin K169A mutant (unknown origin) at 0.02 to 200 uM using spectrozyme TH as substrate pretreated for 10 mins followed by substrate addition by spectrophotometric method; summary of the method: as §2
Prothrombin [27] = molecular target: T1, Prothrombin; assay: Inhibition of recombinant thrombin R101A mutant (unknown origin) at 0.02 to 200 uM using spectrozyme TH as substrate pretreated for 10 mins followed by substrate addition by spectrophotometric method; summary of the method: as §2
Prothrombin [28] = molecular target: T1, Prothrombin; assay: Binding affinity to human fluorescence labelled FPRCK-alpha thrombin by fluorimetric method
Summary of the method: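 Fluorescein-tagged FPRCK-thrombin titrated with inhibitor at pH 7.4 and 25 °C. Fluorescence decrease recorded ([…]). KD obtained by nonlinear fit to a quadratic equation.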

Prothrombin [29] = molecular target: T1, Prothrombin; assay: Inhibition of recombinant thrombin K236A mutant (unknown origin) at 0.02 to 200 uM using spectrozyme TH as substrate pretreated for 10 mins followed by substrate addition by spectrophotometric method; summary of the method: as §2
Prothrombin [30] = molecular target: T1, Prothrombin; assay: Mixed-type inhibition of human thrombin assessed as reduction in substrate Vmax using varying levels of spectrozyme TH as substrate measured after 10 mins by Michaelis-Menten plot analysis
Prothrombin [31] = molecular target: T1, Prothrombin; assay: Mixed-type inhibition of human thrombin assessed as reduction in substrate Vmax at 40 uM using varying levels of spectrozyme TH as substrate measured after 10 mins by Michaelis-Menten plot analysis relative to control
Prothrombin [32] = molecular target: T1, Prothrombin; assay: Inhibition of thrombin (unknown origin)

Molecule	IC50 (Prothrombin [2]) [µM]	inhibition (Prothrombin [3])	IC50 (Prothrombin [5]) [µM]	IC50 (Prothrombin [7]) [µM]	IC50 (Prothrombin [8]) [µM]	Efficacy (Prothrombin [9]) [%]	IC50 (Prothrombin [9]) [µM]	IC50 (Prothrombin [11]) [µM]	inhibition (Prothrombin [12]) [%]	IC50 (Prothrombin [13]) [µM]	IC50 (Prothrombin [17]) [µM]	inhibition (Prothrombin [18])	IC50 (Prothrombin [20]) [µM]	inhibition (Prothrombin [21]) [%]	inhibition (Prothrombin [22])	inhibition (Prothrombin [24])	inhibition (Prothrombin [26])	Kd (Prothrombin [28]) [µM]	inhibition (Prothrombin [29])	other results
H-PEHPAETEYDSLYPEDDL-OH	–	–	–	–	–	–	–	–	–	–	–	–	–	–	–	–	–	–	–	IC50 (Prothrombin [1]): 130 µM
CCOC(=O)c1c(C)oc2cc(OCCc3ccccc3)c(OCc3oc4cc(OC)c(OS(=O)(=O)O)cc4c3C(=O)OCC)cc12	2.7	Active	1.3	1.3	14.5	58	1.8	1.5	70	3.3	1.6	Dose-dependent effect	3.4	> 50	Active	Active	Active	3.7	Active	Ratio IC50 (Prothrombin [4]): 11; inhibition (Prothrombin [6]): Active; inhibition (Prothrombin [10]): Dose-dependent effect; inhibition (Prothrombin [14]): Active; inhibition (Prothrombin [15]): Active; fold change (FC) (Prothrombin [16]): 2; Kd (Prothrombin [19]): 2.8 µM; inhibition (Prothrombin [23]): Active; inhibition [25]: Active; inhibition (Prothrombin [27]): Active
CCOC(=O)c1c(C)oc2cc(OCc3ccccc3)c(OCc3oc4cc(OCC5CCCCC5)c(OS(=O)(=O)O)cc4c3C(=O)OCC)cc12	2.6	inactive	2	2	2.6	90	3.6	2.9	> 90	2.7	3.6	Dose-dependent effect	2.8	> 50	inactive	inactive	inactive	1	inactive	inhibition (Prothrombin [30]): Dose-dependent effect; fold change (FC) (Prothrombin [31]): 2
CCOC(=O)c1c(C)oc2cc(OC(=O)c3ccc(OC)cc3)c(OS(=O)(=O)O)cc12	–	–	–	–	–	–	–	–	–	–	–	–	–	–	–	–	–	–	–	Efficacy (Prothrombin [32]): 54%
